Laboratory results as given in ChEMBL document CHEMBL1136609, “An adjustable release rate linking strategy for cytotoxin-peptide conjugates” (Bioorg Med Chem Lett, 2003).

Legend:
IMR-32 = test: Cytotoxic activity against human neuroblastoma IMR32 cells; format: functional, cell-based
In short: (§1)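 Human neuroblastoma IMR-32 cells (somatostatin receptor/SSTR2 over-expressing) exposed to a range of compound concentrations for 3 days, in quadruplicate; viability read by MTT assay; IC50 taken from dose-response curves.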

[1] = Half-life in rat serum; format: ADME, organism-based
In short: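 Compounds incubated at 37°C in fresh rat serum; aliquots removed at several time points and analysed by HPLC to estimate half-life.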

Rattus norvegicus [2] = organism: Rattus norvegicus; test: Inhibitory activity against GHRH-stimulated GH release from monolayer cultures of rat pituitary cells; format: functional, cell-based; details: Pituitary gland cell
In short: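 Monolayer cultures of rat pituitary cells stimulated with GHRH; agonist potency measured as inhibition of GH release, expressed as IC50.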

[3] = Half-life in phosphate buffer; format: ADME
In short: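 Incubated in 0.1 M phosphate buffer at 37°C; aliquots taken at various time points and analysed by HPLC to give half-life. The experiment ran for 50 h.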

Somatostatin receptor = test: Cytotoxic activity against human neuroblastoma IMR32 cells which over-express somatostatin receptors; format: functional, cell-based; details: imr-32; in short: as §1
Rattus norvegicus [4] = organism: Rattus norvegicus; test: Inhibitory activity against GHRH-stimulated GH release from monolayer cultures of rat pituitary cells; na is not active; format: functional, cell-based; details: pituitary gland cell

| SMILES | half-life [1] [h] | IC50 (Rattus norvegicus [2]) [nM] | IC50 (IMR-32) [nM] | half-life [3] [h] | IC50 (Somatostatin receptor) [nM] | IC50 (Rattus norvegicus [4]) |
| --- | --- | --- | --- | --- | --- | --- |
| CCCC[C@H](NC(=O)[C@@H](CO)NC(=O)CN(CCN)C(=O)O[C@]1(CC)C(=O)OCc2c1cc1n(c2=O)Cc2cc3ccccc3nc2-1)C(=O)N[C@H](Cc1ccc(O)cc1)C(=O)N[C@H](CO)C(=O)N[C@@H]1CSSC[C@H](C(=O)N[C@H](C(N)=O)[C@@H](C)O)NC(=O)[C@H]([C@@H](C)O)NC(=O)[C@H](CCCN)NC(=O)[C@@H](Cc2c[nH]c3ccccc23)NC(=O)[C@H](Cc2ccccc2)NC1=O | 106 | 0.32 | 374 | – | – | – |
| CCCC[C@H](NC(=O)[C@@H](CO)NC(=O)CN(CCN)C(=O)Oc1cc(/C=C\c2cc(OC)c(OC)c(OC)c2)ccc1OC)C(=O)N[C@H](Cc1ccc(O)cc1)C(=O)N[C@H](CO)C(=O)N[C@@H]1CSSC[C@H](C(=O)N[C@H](C(N)=O)[C@@H](C)O)NC(=O)[C@H]([C@@H](C)O)NC(=O)[C@H](CCCN)NC(=O)[C@@H](Cc2c[nH]c3ccccc23)NC(=O)[C@H](Cc2ccccc2)NC1=O | 4 | 0.31 | – | 31 | 2.79 | – |
| CCCC[C@H](NC(=O)[C@@H](CO)NC(=O)CN(CCO)C(=O)O[C@]1(CC)C(=O)OCc2c1cc1n(c2=O)Cc2cc3ccccc3nc2-1)C(=O)N[C@H](Cc1ccc(O)cc1)C(=O)N[C@H](CO)C(=O)N[C@@H]1CSSC[C@H](C(=O)N[C@H](C(N)=O)[C@@H](C)O)NC(=O)[C@H]([C@@H](C)O)NC(=O)[C@H](CCCN)NC(=O)[C@@H](Cc2c[nH]c3ccccc23)NC(=O)[C@H](Cc2ccccc2)NC1=O | – | 0.49 | – | – | > 1000 | – |
| CC[C@@]1(O)C(=O)OCc2c1cc1n(c2=O)Cc2cc3ccccc3nc2-1 [CAMPTOTHECIN] | – | – | – | – | 2.21 | Not Active |

Further lines, with some results ahead:

| half-life [1] [h] | IC50 (Rattus norvegicus [2]) [nM] | SMILES | IC50 (IMR-32) [nM] | half-life [3] [h] | IC50 (Somatostatin receptor) [nM] | IC50 (Rattus norvegicus [4]) |
| --- | --- | --- | --- | --- | --- | --- |
| 18 | 0.27 | CCCC[C@H](NC(=O)[C@@H](CO)NC(=O)CN(CCNC)C(=O)O[C@]1(CC)C(=O)OCc2c1cc1n(c2=O)Cc2cc3ccccc3nc2-1)C(=O)N[C@H](Cc1ccc(O)cc1)C(=O)N[C@H](CO)C(=O)N[C@@H]1CSSC[C@H](C(=O)N[C@H](C(N)=O)[C@@H](C)O)NC(=O)[C@H]([C@@H](C)O)NC(=O)[C@H](CCCN)NC(=O)[C@@H](Cc2c[nH]c3ccccc23)NC(=O)[C@H](Cc2ccccc2)NC1=O | – | 123 | 54.2 | – |
| 59 | 0.3 | CCCC[C@H](NC(=O)[C@@H](CO)NC(=O)CN(CCN(C)C)C(=O)O[C@]1(CC)C(=O)OCc2c1cc1n(c2=O)Cc2cc3ccccc3nc2-1)C(=O)N[C@H](Cc1ccc(O)cc1)C(=O)N[C@H](CO)C(=O)N[C@@H]1CSSC[C@H](C(=O)N[C@H](C(N)=O)[C@@H](C)O)NC(=O)[C@H]([C@@H](C)O)NC(=O)[C@H](CCCN)NC(=O)[C@@H](Cc2c[nH]c3ccccc23)NC(=O)[C@H](Cc2ccccc2)NC1=O | – | – | 571 | – |
| 72 | 0.26 | CCCC[C@H](NC(=O)[C@@H](CO)NC(=O)CN(CCCN)C(=O)O[C@]1(CC)C(=O)OCc2c1cc1n(c2=O)Cc2cc3ccccc3nc2-1)C(=O)N[C@H](Cc1ccc(O)cc1)C(=O)N[C@H](CO)C(=O)N[C@@H]1CSSC[C@H](C(=O)N[C@H](C(N)=O)[C@@H](C)O)NC(=O)[C@H]([C@@H](C)O)NC(=O)[C@H](CCCN)NC(=O)[C@@H](Cc2c[nH]c3ccccc23)NC(=O)[C@H](Cc2ccccc2)NC1=O | – | – | > 1000 | – |
